In assay [1] the target is T1, Angiotensin-converting enzyme (Mus musculus, UniProt P09470).
T1 sequence (P09470 whole entry): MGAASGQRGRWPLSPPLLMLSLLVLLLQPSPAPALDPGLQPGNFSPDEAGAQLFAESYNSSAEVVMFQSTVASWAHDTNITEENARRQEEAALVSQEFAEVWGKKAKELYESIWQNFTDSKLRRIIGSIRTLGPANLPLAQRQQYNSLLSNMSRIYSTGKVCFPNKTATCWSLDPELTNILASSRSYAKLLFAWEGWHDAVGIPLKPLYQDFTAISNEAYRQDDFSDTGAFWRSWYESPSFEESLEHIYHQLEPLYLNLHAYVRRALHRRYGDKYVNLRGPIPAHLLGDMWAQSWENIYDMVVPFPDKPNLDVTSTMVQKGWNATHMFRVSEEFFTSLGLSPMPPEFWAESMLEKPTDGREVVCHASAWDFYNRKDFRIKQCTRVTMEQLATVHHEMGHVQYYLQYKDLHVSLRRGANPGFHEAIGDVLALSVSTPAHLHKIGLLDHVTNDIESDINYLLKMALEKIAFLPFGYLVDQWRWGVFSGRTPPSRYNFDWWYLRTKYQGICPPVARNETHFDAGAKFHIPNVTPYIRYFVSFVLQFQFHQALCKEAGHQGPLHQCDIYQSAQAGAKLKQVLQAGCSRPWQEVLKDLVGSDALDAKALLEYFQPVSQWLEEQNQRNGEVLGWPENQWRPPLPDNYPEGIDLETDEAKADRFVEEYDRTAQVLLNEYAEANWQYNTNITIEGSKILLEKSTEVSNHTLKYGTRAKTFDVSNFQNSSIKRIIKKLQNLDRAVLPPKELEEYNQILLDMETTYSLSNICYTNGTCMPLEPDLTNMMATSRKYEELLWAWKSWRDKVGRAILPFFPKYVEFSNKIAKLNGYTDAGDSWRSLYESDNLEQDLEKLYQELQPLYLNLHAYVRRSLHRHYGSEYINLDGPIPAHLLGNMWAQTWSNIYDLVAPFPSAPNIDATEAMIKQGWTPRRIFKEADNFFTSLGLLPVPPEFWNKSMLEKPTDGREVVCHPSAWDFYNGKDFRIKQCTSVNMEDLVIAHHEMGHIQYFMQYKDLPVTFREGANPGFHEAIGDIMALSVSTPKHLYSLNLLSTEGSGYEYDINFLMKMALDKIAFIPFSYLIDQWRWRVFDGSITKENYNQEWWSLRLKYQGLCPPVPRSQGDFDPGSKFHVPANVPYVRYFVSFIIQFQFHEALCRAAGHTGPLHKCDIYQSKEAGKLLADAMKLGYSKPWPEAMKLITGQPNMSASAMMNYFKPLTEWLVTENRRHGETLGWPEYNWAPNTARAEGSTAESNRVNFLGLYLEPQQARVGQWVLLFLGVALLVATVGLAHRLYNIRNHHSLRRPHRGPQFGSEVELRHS
Description: Inhibitory potency against angiotensin converting enzyme by displacement of [3H]trandolaprilate binding in mouse lung.

The target in assay [2] is T2, Angiotensin-converting enzyme (Mus musculus) (UniProt P09470).
T2 sequence (whole entry): T1 sequence (P09470 whole entry)
Description: In vivo inhibition of lung Angiotensin Converting Enzyme (ACE) in mouse at a dose of 2.6*10e-5 mol/kg after 60 min oral administration. It counts as functional, organism-based. The procedure, abridged:
(§1)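 Prescreen in mice: single oral dose of 2.6 X 10-5 mol/kg of prodrug (thioacetyl and benzyl ester protected, tested as stereoisomer mixtures). Inhibition of binding of a tritiated ACE probe to lung measured 20 and 60 min after dosing. Mean ± SEM of three experiments, three mice each.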

In assay [3] the target is T2, Angiotensin-converting enzyme (Mus musculus). Description: Inhibition of lung Angiotensin Converting Enzyme (ACE) in mouse at a dose of 2.6*10e-5 mol/kg after 20 min oral administration. Summed up:
as §1

Assay [4] shares this target. Description: In vivo inhibition of lung ACE was observed at 240 min after oral administration of the compound. It counts as functional, organism-based. Further details: concentration or dose not given beside the values.
For assay [5] the target is unchanged. Description: In vivo inhibition of lung ACE was observed at 30 min after oral administration of the compound. It counts as organism-based. The arrangement: concentration or dose not given beside the values.
For assay [6] the target is unchanged. Description: In vivo inhibition of lung ACE was observed at 120 min after oral administration of the compound. Type of assay: functional, organism-based. Further details: concentration or dose not given beside the values.
The test system of the next assay is Mus musculus. Description: In vivo inhibition of lung ACE was observed at 60 min after oral administration. It counts as functional. Further details: concentration or dose not given beside the values.

The molecule `CC(NC(=O)C(CS)C(C)c1ccc2c(c1)OCO2)C(=O)O` (stereo unspecified) registered an IC50 in assay [1] of 9.5 nM.

As for `CC(c1ccc(O)cc1)C(CS)C(=O)NC(Cc1ccc(O)cc1)C(=O)O` (stereo unspecified), the half-inhibitory concentration (IC50) in assay [1] amounted to 7.9 nM.

In the case of `CC(c1ccc(N)cc1)C(CS)C(=O)NC(Cc1ccc(O)cc1)C(=O)O` (stereo unspecified), the concentration for half-maximal inhibition (IC50) in assay [1] worked out at 12 nM.

`CC(c1ccccc1)C(CS)C(=O)NCC(=O)O` (stereo unspecified) came in with a half-inhibitory concentration (IC50) in assay [1] of 32 nM.

For `C[C@H](NC(=O)[C@H](CS)[C@@H](C)c1ccccc1)C(=O)O` (stereo in doubt; 44c), affinity in assay [1] was put at a Ki of 4.5 nM.

Turning to `CC(=O)SCC(C(=O)N[C@@H](Cc1ccc(O)cc1)C(=O)OCc1ccccc1)C(C)c1ccccc1` (stereo partly specified), the inhibition in assay [2] came out at 7%; in assay [3], 20%.

For the molecule `C[C@H](c1ccccc1)[C@@H](CS)C(=O)N[C@@H](Cc1ccccc1)C(=O)O`, the affinity in assay [1] corresponds to a Ki of 10 nM.

`CC(NC(=O)C(CS)C(C)c1ccc(F)c(F)c1)C(=O)O` (stereo unspecified): in assay [1], the concentration for half-maximal inhibition (IC50) is 5 nM.

Regarding `CCC(c1ccccc1)C(CS)C(=O)NC(Cc1ccc(O)cc1)C(=O)O` (stereo unspecified), the IC50 in assay [1] came to 110 nM.

With `COc1ccc(C(C)C(CS)C(=O)NC(Cc2ccc(O)cc2)C(=O)O)cc1` (stereo unspecified), in assay [1], the 50% inhibitory concentration (IC50) is 3.6 nM.

`CC(c1ccccc1)C(CS)C(=O)NC(COCc1ccccc1)C(=O)O` (stereo unspecified): in assay [1], the concentration for half-maximal inhibition (IC50) came to 43 nM.

`Cc1ccccc1C(C)C(CS)C(=O)NC(Cc1ccc(O)cc1)C(=O)O` (stereo unspecified) came in with a concentration for half-maximal inhibition (IC50) in assay [1] of 210 nM.

Regarding `CC(c1ccccc1)C(CSC(=O)C12CC3CC(CC(C3)C1)C2)C(=O)N[C@@H](C)C(=O)OCc1ccccc1` (stereo partly specified), the Control was 16% in assay [4], 41% in assay [5], 42% in assay [6] and 34% with Mus musculus.

For the molecule `CC(c1ccccc1)C(CSC(=O)C12CC3CC(CC(C3)C1)C2)C(=O)N[C@@H](C)C(=O)O` (stereo partly specified), the Control in assay [4] came out at 35%; in assay [5] it was 40%; in assay [6], 36%; in the assay with Mus musculus it was 39%.

In assay [1], `CC(c1ccccc1)C(CS)C(=O)NC(Cc1ccc(O)cc1)C(=O)O` (stereo unspecified) returned a half-inhibitory concentration (IC50) of 4.3 nM.

The molecule `C[C@H](NC(=O)[C@H](CS)[C@@H](C)c1ccccc1)C(=O)O` (stereo in doubt; 44b) yielded an inhibition constant (Ki) in assay [1] of 16 nM.

Turning to `CC(NC(=O)C(CS)C(C)c1ccc(F)cc1)C(=O)O` (stereo unspecified), the concentration for half-maximal inhibition (IC50) in assay [1] turned out to be 10 nM.

For the molecule `CC(C)C(NC(=O)C(CS)C(C)c1ccccc1)C(=O)O` (stereo unspecified), the IC50 in assay [1] was found to be 100 nM.

In assay [1], `CCCC(NC(=O)C(CS)C(C)c1ccccc1)C(=O)O` (stereo unspecified) showed a concentration for half-maximal inhibition (IC50) of 4 nM.

With `C[C@@H](c1ccccc1)[C@@H](CS)C(=O)N[C@@H](Cc1ccccc1)C(=O)O` (stereo in doubt; 48c), the inhibition constant Ki in assay [1] came out at 1.9 nM.

Regarding `CC(=O)Oc1ccc(C[C@H](NC(=O)C(CSC(C)=O)C(C)c2ccc(F)c(F)c2)C(=O)OCc2ccccc2)cc1` (stereo partly specified), the inhibition in assay [2] is 19%; in assay [3], 24%.

As to `COc1ccc(C(C)C(CS)C(=O)NC(Cc2ccc(O)cc2)C(=O)O)cc1OC` (stereo unspecified), the IC50 in assay [1] amounted to 4 nM.

On to `C[C@@H](c1ccccc1)[C@@H](CS)C(=O)N[C@@H](Cc1ccccc1)C(=O)O` (stereo in doubt; 48a), for which, in assay [1], affinity was put at a Ki of 26 nM.

Turning to `CC(c1ccccc1)C(CS)C(=O)N[C@@H](C)C(=O)O` (stereo partly specified), in assay [1], the IC50 was 20 nM.

In assay [1], `O=C(NC(Cc1ccc(O)cc1)C(=O)O)C(CS)Cc1ccccc1` (stereo unspecified) had a concentration for half-maximal inhibition (IC50) of 25 nM.

`COc1cc(C(C)C(CS)C(=O)NC(Cc2ccc(O)cc2)C(=O)O)ccc1O` (stereo unspecified) gave an IC50 in assay [1] of 14 nM.

As to `CC(=O)SCC(C(=O)N[C@@H](C)C(=O)O)C(C)c1ccccc1` (stereo partly specified), the Control in assay [4] amounted to 16%; in assay [5], 31%; in assay [6], 18%; in the assay on Mus musculus it was 29%.

As to `CCC(NC(=O)C(CS)C(C)c1ccccc1)C(=O)O` (stereo unspecified), in assay [1], the 50% inhibitory concentration (IC50) came to 5.4 nM.

For `CCCCC(NC(=O)C(CS)C(C)c1ccccc1)C(=O)O` (stereo unspecified), the IC50 in assay [1] is 7 nM.

On to `CC(=O)SCC(C(=O)N[C@@H](C)C(=O)OCc1ccccc1)C(C)c1ccc(F)c(F)c1` (stereo partly specified), for which the inhibition was 22% in assay [2] and 35% in assay [3].

On to `CC(c1ccc(F)c(F)c1)C(CS)C(=O)NC(Cc1ccc(O)cc1)C(=O)O` (stereo unspecified), for which the IC50 in assay [1] stood at 4.5 nM.

For the molecule `CC(C)CC(NC(=O)C(CS)C(C)c1ccccc1)C(=O)O` (stereo unspecified), the IC50 in assay [1] came out at 19 nM.

In assay [1], `C[C@H](NC(=O)[C@H](CS)[C@@H](C)c1ccccc1)C(=O)O` (stereo in doubt; 44d) came in with an inhibitory constant (Ki) of 95 nM.

`CCCC[C@H](NC(=O)C(CSC(C)=O)C(C)c1ccccc1)C(=O)OCc1ccccc1` (stereo partly specified): the inhibition turned out to be 41% in assay [2] and 34% in assay [3].

Molecule `CC(c1ccc(F)cc1)C(CS)C(=O)NC(Cc1ccc(O)cc1)C(=O)O` (stereo unspecified) yielded a half-maximal inhibitory concentration (IC50) in assay [1] of 6.9 nM.

In assay [1], `C[C@H](NC(=O)[C@H](CS)[C@@H](C)c1ccccc1)C(=O)O` (stereo in doubt; 44a) had a Ki of 80 nM.

On to `C[C@@H](c1ccccc1)[C@@H](CS)C(=O)N[C@@H](Cc1ccccc1)C(=O)O` (stereo in doubt; 48b), for which, in assay [1], affinity was put at a Ki of 15 nM.

In the case of `CC(=O)Oc1ccc(C[C@H](NC(=O)C(CSC(C)=O)C(C)c2ccc(F)cc2)C(=O)OCc2ccccc2)cc1` (stereo partly specified), the inhibition stood at 11% in assay [2] and 36% in assay [3].

On to `CC(=O)Oc1ccc(C[C@H](NC(=O)C(CSC(C)=O)C(C)c2ccccc2)C(=O)OCc2ccccc2)cc1` (stereo partly specified), for which the inhibition is 28% in assay [2] and 25% in assay [3].

As to `COc1ccc(C(C)C(CSC(C)=O)C(=O)N[C@@H](Cc2ccc(OC(C)=O)cc2)C(=O)OCc2ccccc2)cc1` (stereo partly specified), the inhibition in assay [2] was 33%; in assay [3] it was 14%.

Values taken from ChEMBL document CHEMBL1127630, “New dual inhibitors of neutral endopeptidase and angiotensin-converting enzyme: rational design, bioavailability, and pharmacological responses in experimental hypertension” (J Med Chem, 1994).
